Experimental data gathered from unrelated publications.
Compare with care: the assays were run in different laboratories.
Target: Phosphatidylinositol 4,5-bisphosphate 3-kinase catalytic subunit delta isoform (PIK3CD, Homo sapiens, UniProt O00329)
Sequence (O00329 1-1044, as in one of the studies): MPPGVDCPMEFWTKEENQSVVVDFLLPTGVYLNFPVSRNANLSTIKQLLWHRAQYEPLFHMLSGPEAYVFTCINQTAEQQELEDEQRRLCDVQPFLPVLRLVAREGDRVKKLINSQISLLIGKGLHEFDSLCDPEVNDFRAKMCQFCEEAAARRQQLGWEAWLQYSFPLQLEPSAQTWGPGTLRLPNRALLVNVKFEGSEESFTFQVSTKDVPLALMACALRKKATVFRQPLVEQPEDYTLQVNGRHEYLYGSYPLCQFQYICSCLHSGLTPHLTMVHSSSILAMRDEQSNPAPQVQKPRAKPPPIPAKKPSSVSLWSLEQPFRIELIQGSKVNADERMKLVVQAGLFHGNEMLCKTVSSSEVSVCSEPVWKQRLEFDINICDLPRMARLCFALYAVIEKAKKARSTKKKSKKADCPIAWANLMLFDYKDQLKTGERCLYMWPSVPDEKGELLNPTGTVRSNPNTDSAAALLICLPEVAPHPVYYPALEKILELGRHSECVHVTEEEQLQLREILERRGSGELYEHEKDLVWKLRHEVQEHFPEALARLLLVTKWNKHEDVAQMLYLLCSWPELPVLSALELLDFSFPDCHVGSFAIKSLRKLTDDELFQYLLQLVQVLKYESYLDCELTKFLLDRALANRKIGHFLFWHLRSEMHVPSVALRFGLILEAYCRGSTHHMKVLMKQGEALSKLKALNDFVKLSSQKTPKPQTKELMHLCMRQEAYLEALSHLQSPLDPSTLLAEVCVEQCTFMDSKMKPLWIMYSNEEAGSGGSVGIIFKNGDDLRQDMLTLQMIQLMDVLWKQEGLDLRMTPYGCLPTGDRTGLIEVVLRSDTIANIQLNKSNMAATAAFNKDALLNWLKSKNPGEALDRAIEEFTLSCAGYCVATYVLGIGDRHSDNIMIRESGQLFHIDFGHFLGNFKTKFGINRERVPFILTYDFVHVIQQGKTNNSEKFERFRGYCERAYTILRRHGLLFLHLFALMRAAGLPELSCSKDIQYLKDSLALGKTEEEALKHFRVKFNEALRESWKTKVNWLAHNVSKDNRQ

| SMILES | test | setting | remaining binding [%] |
| --- | --- | --- | --- |
| CN(C)c1nccc(-c2cnc3ncccn23)n1 | binding | 1 µM | 50 |
| Cc1cc(-n2nc(Cc3cc(F)cc(C(F)(F)F)c3)nc2C)ccc1C(N)=O | cell-free assay, competition with immobilised ligand | 1 µM | 52 |
| Cc1cnc(Nc2ccc(C(=O)N3CCC(N4CCCC4)CC3)cc2)nc1-c1cc2ccccc2s1 | binding, competition with immobilised ligand | 1 µM | 90 |
| CC1=C(C#N)[C@@H](c2ccc3[nH]nc(C)c3c2)C(C#N)=C(c2ccc(Cl)cc2)N1 | cell-free assay, competition with immobilised ligand | 1 µM | 100 |
| C[C@H]1CCN(c2nccc(-c3cnn4ncccc34)n2)C1 | binding | 1 µM | 100 |
| C[C@@H](c1ccc(-n2cnc3c(N)ncnc32)cc1)N1CCc2nn(C)c(Cc3ccccc3)c2C1=O | binding, competition with immobilised ligand | 0.1 µM | 61 |
| O=C(NCCCN1CCOCC1)c1ccc(Nc2ncc(Cl)c(-c3ccc(Cl)s3)n2)cc1 | binding, competition with immobilised ligand | 1 µM | 100 |
| CCN1CCN(Cc2ccc(C(=O)Nc3ccc(C)c(Oc4ccc5c(c4)CC(=O)N5)c3)cc2C(F)(F)F)CC1 | binding, competition with immobilised ligand | 1 µM | 100 |
| COc1ccc2c(c1)O[C@@H](c1ccc(OC)c(OC)c1)C[C@H]2NC(=O)C1(c2ccc3c(c2)OC(F)(F)O3)CC1 | cell-free assay, competition with immobilised ligand | 1 µM | 97 |
| O=C(NCC1CCOCC1)c1n[nH]cc1NC(=O)c1c(F)cccc1F | binding, competition with immobilised ligand | 1 µM | 87 |
| COc1ccnn2ncc(-c3ccnc(N(C)C)n3)c12 | binding | 1 µM | 68 |
| Cc1nc(N2CC[C@@H](O)C2)ncc1-c1cc(C(F)(F)F)cc2[nH]ncc12 | cell-free assay, competition with immobilised ligand | 1 µM | 72 |
| CC1CCCN1c1nccc(-c2cnn3ncccc23)n1 (stereo not drawn) | binding | 1 µM | 100 |
| CCOCCn1cc(C(=O)Nc2ccc(-n3nc(-c4cccnc4)cc3C(F)(F)F)cn2)ccc1=O | cell-free assay, competition with immobilised ligand | 1 µM | 100 |
| CNC(=O)[C@@H]1CC[C@@H](n2c(-c3ccc4cnccc4c3)nc3ccc(C(=O)NCc4cccc(C(N)=O)c4)cc32)C1 | binding, competition with immobilised ligand | 1 µM | 100 |
| O=C(c1ccc(Nc2ncc(Cl)c(-c3ccc(Cl)s3)n2)cc1)N1CCC(N2CCCC2)CC1 | binding, competition with immobilised ligand | 1 µM | 100 |
| CN(c1ccnc(CNc2nc(Nc3ccc4c(c3)CC(=O)N4)ncc2C(F)(F)F)n1)S(C)(=O)=O | cell-free assay, competition with immobilised ligand | 1 µM | 77 |
| CN(C)c1ncc(F)c(-c2cnn3ncccc23)n1 | binding | 1 µM | 98 |
| Nc1ncc2c(n1)-c1c([nH]c3ccc(C#CC4CC4)cc13)CCCC2 | binding, competition with immobilised ligand | 1 µM | 70 |
| N[C@H]1CCN(c2nccc(-c3cnn4ncccc34)n2)C1 | binding | 1 µM | 100 |
| COc1cnc(Nc2cccc(S(N)(=O)=O)c2)nc1N1CCN(c2ccccc2)CC1 | binding, competition with immobilised ligand | 1 µM | 81 |
